# Screening data deposited in PubChem by several laboratories.
# Only a selection was taken, and hits are over-represented in it overall.
# Dynein cargo inh = dynein cargo transport inhibition | z-score, hits read low | hit rate 0.47% among 220,000 | 3617.4 mouse cells, GR-EGFP nuclear translocation imaging; test concentration mostly 20 µM; stimulated with dexamethasone, 1 µM; stronger effect = lower value | AID 1381;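 active = plate z-score of nuclear minus cytoplasmic receptor signal below a set negative limit, without overly bright fluorescence or cell loss, cut at about -3.5 in these data, passing the limit was not always enough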;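 note: z-score of nuclear minus cytoplasmic ring GR-EGFP intensity difference per well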
#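 Buffer or medium: Induction medium lacking tetracycline, stripped serum | Also added: Dexamethasone agonist, 1.0 µM final, for 30 min | Timing: 48 h induction, 1 h compound, 30 min dex at 37 °C | Detection: Formaldehyde fixation, Hoechst nuclear stain, 10x automated fluorescence imaging | Measure: Nuclear versus cytoplasmic GR-EGFP signal, averaged per well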
# KCC2 mod = KCC2 (human) Cl- transport modulation; Q9H2X9; KCC2 cells, thallium flux FluoZin-2 fluorescence; B-score of Tl+ flux slope (higher = more flux/activation; lower = inhibition) at 10 µM; hit rate 2.2% among 190,000; AID 1456;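 active = thallium flux slope and its plate-corrected score both differing from the plate sample mean at a set confidence after two filtering rounds, in either direction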;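 note: slope of fluorescence scaled to starting intensity during 10 to 20 s after thallium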
# ABCB6 inh MLPCN = inhibitors of human ABC transporter ABCB6; hit rate 0.19% among 360,000; AID 602162; fluorescence ratio to DMSO, % at 10 µM; K562-ABCB6 porphyrin accumulation, flow cytometry, 1 h; stronger effect = lower value; Q9NP58;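 active = fluorescence ratio to DMSO below 75%, the collection mean minus 3 SD; inconclusive = too few cells collected in the well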;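 note: signal is porphyrin accumulated inside mitochondria; 100% equals median channel fluorescence of DMSO control wells; lower ratio means ABCB6 inhibition with less porphyrin fluorescence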
# p-CIP stab down = p/CIP protein destabilization. AID 1984. F442A p/CIP-EGFP cells, EGFP fluorescence, 16 h. Q05BA5. decrease of EGFP signal, % at 10 µM. hit rate 0.01% among 290,000;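 active = EGFP signal decrease of at least 30% at 10 µM or well 3 SD below plate mean, unless failing retest; inactive = the rest, including hits failing retest or dose response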
# V-ATPase pHluor = regulators of yeast V-ATPase proton transport. S. cerevisiae, pHLuorin cytosolic pH fluorescence. response, % at 10 µM. hit rate 0.37% among 350,000. AID 504577; in the data active = response mostly above about 7.3%, no sharp cut-off; inactive = mostly below about 5.4%; note: actives read high
# KCC2 sec1 = KCC2 (human) modulation, secondary assay. normalised thallium flux (F/F0 slope) at 10 µM. shares compounds with KCC2 mod. HEK293-KCC2, thallium flux, FluoZin2 fluorescence; stronger effect = higher value. hit rate 15% among 3,700;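 active = thallium flux slope above the same plate's solvent-only control mean plus 3 SD; inconclusive = the two replicate wells disagree; inactive = no significant difference from solvent-only control wells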
# KCC2 bumet counter = bumetanide-insensitive thallium flux in KCC2 cells with ouabain, counter-screen; shares compounds with KCC2 mod; HEK293-KCC2 + bumetanide/ouabain, thallium flux FluoZin2; stronger effect = higher value; normalized thallium flux at 10 µM; hit rate 49% among 3,700; AID 1714;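 active = thallium entry rate above the same plate's blocked-transporter control wells by more than 3 SD; inconclusive = the two repeat wells disagree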;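 note: raw slope of fluorescence over initial fluorescence between 10 and 20 s after thallium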
# KCC2 sec2 = confirmation of human KCC2 transport modulators; shares compounds with KCC2 mod; HEK293-KCC2, thallium flux FluoZin2 fluorescence; actives lie on both sides; F/F0 rise rate, 10–20 s post-thallium; normalized thallium flux at 10 µM; hit rate 23% among 3,700; AID 1715;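 active = thallium flux slope more than 3 SD above or below the plate's solvent-only control mean, mostly below; inconclusive = the two repeat wells disagreed; inactive = no significant shift from solvent-only controls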;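 note: raw slope with 0.1% DMSO as baseline and bumetanide as block control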
# HEK counter1 = counter-screen for KCC2 modulators: effect in parental HEK293 cells; shares compounds with KCC2 mod; thallium flux FluoZin2, ouabain; baseline-ratio fluorescence slope, 10–20 s after thallium; thallium flux rate (normalised fluorescence) at 10 µM; hit rate 46% among 3,700; AID 1716;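 active = thallium flux rate significantly above the same plate's solvent-only control wells, beyond their mean plus 3 SD; inconclusive = the two replicate wells gave conflicting results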
# KCC2 retest ouab = modulates human KCC2 on retest with ouabain; shares compounds with KCC2 mod; hit rate 48% among 3,700; HEK293-KCC2, thallium flux FluoZin2 fluorescence; bidirectional: low = inhibitor, high = activator; raw Tl+ flux slope (below DMSO = inhibition, above = activation) at 10 µM;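 active = thallium flux slope beyond 3 SD from same-plate DMSO control mean in most replicates, usually higher, sometimes lower; inconclusive = repeat tests gave conflicting results; inactive = no significant difference from controls in most replicates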;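 note: slope of initial-normalized fluorescence between seconds 10 and 20 after thallium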
# HEK counter2 = counter-screen for KCC2 modulators: effect in parental HEK293 cells; shares compounds with KCC2 mod; thallium flux FluoZin-2 fluorescence slope; thallium flux slope at 10 µM; hit rate 33% among 3,700;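 active = thallium flux slope above the same plate's solvent-control mean plus 3 SD in both duplicate wells; inconclusive = duplicate wells that disagreed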;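 note: run without ouabain in cells lacking the KCC2 cotransporter; slope of fluorescence scaled to its starting value between 10 and 20 s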
# Numbers without * were called inactive; ? = inconclusive; · = not tested or not shown.
SMILES,Dynein cargo inh,KCC2 mod,ABCB6 inh MLPCN,p-CIP stab down,V-ATPase pHluor,KCC2 sec1,KCC2 bumet counter,KCC2 sec2,HEK counter1,KCC2 retest ouab,HEK counter2
Nn1cnnc1N/N=C/c1cc(Br)cc(Br)c1O,-0.224,·,116.0,-2.5,3.6,·,·,·,·,·,·
COc1ccc(NC(=O)CSc2nnc(Cc3ccccc3)o2)c(OC)c1,0.405,-3.95*,98.0,-8.8,0.0,0.00714,0.00516,0.0286,?,0.0143*,0.00981
CS(=O)(=O)N(CC(=O)N/N=C/c1cc2c(cc1Br)OCO2)c1ccccc1Br,0.206,5.12*,91.0,-8.3,-5.7,0.00749,0.00455,0.0299,0.00766,0.0187,0.0108
CCOC(=O)C1=C(C)Nc2nnnn2C1c1cccnc1 (stereo not drawn),-0.721,·,94.0,4.7,1.9,0.0066,0.00402,0.0276,0.00742,0.0179,0.0102
COc1ccc(CNC(=O)COC(=O)CCOc2ccccc2)cc1,1.36,-0.836,97.0,1.9,0.6,·,·,·,·,·,·
O=C(CN1C(=O)S/C(=C\C=C\c2ccccc2)C1=O)Nc1ccccc1C(=O)O,-0.4,-5.88*,81.0,11.2,3.5,0.00717,0.00666,?,?,0.0145*,0.01
N#C/C(=C\c1cn(-c2ccccc2)nc1-c1cccnc1)c1nnc2n1CCCCC2,1.39,·,83.0,-7.4,-0.9,0.00566,0.0047,0.0236*,0.00848,?,0.0105
O=C(Cn1cnc2c(nnn2Cc2ccccc2)c1=O)N1CCCc2ccccc21,-0.423,-4.46*,381.0,-3.2,-2.2,0.00675,0.0051,0.0216*,0.00805,?,0.0113
COc1ccc(NC(=O)CN2C(=O)/C(=C3\SC(=S)N(C4CCS(=O)(=O)C4)C3=O)c3ccccc32)cc1 (stereo not drawn),-0.668,0.949,91.0,-3.2,1.1,·,·,·,·,·,·
CCOC(=O)c1c(-c2ccccc2)csc1NC(=O)CSc1nnnn1C,-0.507,-4.71*,102.0,-2.5,-3.2,0.00542,0.00429,0.0284,0.00756,?,?
O=C(O)Cc1ccc(NC(=S)Nc2cccc(Cl)c2Cl)cc1,-0.723,9.56*,108.0,-5.4,2.8,0.00971,0.0105*,0.0338,0.0137*,?,0.0121
CC(C)(C)c1cc(CCC(=O)NNC(=S)NC(=O)c2ccccc2)cc(C(C)(C)C)c1O,-0.462,53.8*,98.0,-16.1,3.0,0.0334*,0.105*,0.0357,0.0906*,0.0822*,0.0199*
O=[N+]([O-])c1ccccc1N/N=C/c1c[nH]c2ccccc12,-0.681,-0.516,84.0,-5.1,-2.4,·,·,·,·,·,·
CC(=O)Nc1cccc(NC(=O)NC2CC(=O)N(c3ccc4c(c3)OCCO4)C2)c1 (stereo not drawn),·,·,95.0,·,-2.4,·,·,·,·,·,·
CC(=O)Nc1ccc(S(=O)(=O)n2cnc(C)c2)cc1,0.182,·,105.0,4.8,-2.1,·,·,·,·,·,·
Cc1cc(C)n(CC(=O)c2ccccc2)c(=O)c1C#N,0.258,-0.416,140.0,3.1,0.3,0.0155,0.00477,0.0275,0.00761,0.0166,0.0105
COCCNC(=S)N/N=C(\C)c1ccc(OC(F)F)cc1,0.323,1.52,100.0,-5.3,-0.4,·,·,·,·,·,·
